Results published in the array DNA melting data of Ke et al. (doi:10.1101/2024.01.08.574731).

What was measured:
[1] = melting temperature; fluorescence melt of hairpins on a sequencing array, two-state fit, raised by 9.35 °C to match UV melts; settings: sodium 0.088 M
Procedure, shortened: (§1)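 Folding enthalpy and melting temperature were estimated with bootstrapped two-state fits and combined across four replicates by inverse-variance weighting, with fitted temperatures raised by 9.35 °C to match UV melts. The data were Cy3 fluorescence of library hairpins, with annealed Cy3 and quencher oligos, on a sequenced MiSeq flow cell in 50 mM Na-HEPES pH 8.0, 25 mM NaCl, imaged in 2.5 °C steps up to 60 °C and normalised to pre-quench Cy3 and control constructs.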

[2] = folding enthalpy; higher = less favourable; fluorescence melt of hairpins on a sequencing array, two-state fit; settings: sodium 0.088 M
Procedure, shortened: as §1

Sequence | Tm [1] | folding enthalpy [2]
CTATTGAAAAATAG (((((....))))) | 23.4 °C | -8.21 kcal/mol
CTCAAGAAATTGAG (((((....))))) | 33.8 °C | -12.8 kcal/mol
CTCATGAAAATGAG (((((....))))) | 44.8 °C | -21.3 kcal/mol
CTCCAGAAATGGAG (((((....))))) | 44.9 °C | -18.9 kcal/mol
CTGCAGAAATGCAG (((((....))))) | 53.4 °C | -21 kcal/mol
CTGCTGAAAAGCAG (((((....))))) | 58.9 °C | -22.2 kcal/mol
CTGGAGAAATCCAG (((((....))))) | 43.6 °C | -27.1 kcal/mol
CTGGGGAAACCCAG (((((....))))) | 53.5 °C | -25.4 kcal/mol
CTGTCGAAAGACAG (((((....))))) | 67.5 °C | -21.3 kcal/mol
CTTCTGAAAAGAAG (((((....))))) | 43.3 °C | -14.7 kcal/mol
CTTGCGAAAGCAAG (((((....))))) | 58.8 °C | -16.9 kcal/mol
GAAAAACCGAAAGGTTTC (((..(((....)))))) | 34.8 °C | -12.4 kcal/mol
GAAAAACGAAAGTTGTTC (((.(((....))).))) | 33.6 °C | -19.6 kcal/mol
GAAAACCGAAAGGTATTC (((.(((....))).))) | 37.5 °C | -23.5 kcal/mol
GAAAACGAAAGTTCGTTC ((((((....)))..))) | 25.1 °C | -10.8 kcal/mol
GAAAACGAAAGTTTTC ((((((....)))))) | 55 °C | -37.9 kcal/mol
GAAAACGAAAGTTTTTC ((((((....))).))) | 42.1 °C | -17.8 kcal/mol
GAAAAGACGAAAGTCTTC (((..(((....)))))) | 35.6 °C | -11.8 kcal/mol
GAAAAGCGAAAGCTATTC (((.(((....))).))) | 36.4 °C | -19.5 kcal/mol
GAAAAGCGAAAGCTTTC (((.(((....)))))) | 43.5 °C | -14.2 kcal/mol
GAAACCGAAAGGTAATTC ((((((....)))..))) | 27.9 °C | -9.6 kcal/mol
GAAACCGAAAGGTTATTC ((((((....)))..))) | 29.6 °C | -12.4 kcal/mol
GAAACGCGAAAGCGATTC (((.(((....))).))) | 50.8 °C | -28.3 kcal/mol

Sequence | Tm [1] | folding enthalpy [2]
GAAACGGGAAACCGTTCC (.(((((....))))).) | 39.4 °C | -14.6 kcal/mol
GAAACTGGAAACAGTTCC (.(((((....))))).) | 35.2 °C | -19.3 kcal/mol
GAAACTGGAAACGGTTTC (((((.(....).))))) | 44.5 °C | -34.5 kcal/mol
GAAAGCGAAAGCTATTC ((((((....))).))) | 30.4 °C | -12 kcal/mol
GAAAGCGAAAGCTGATTC ((((((....)))..))) | 42 °C | -19.2 kcal/mol
GAAAGCGAAAGCTTTTC ((((((....))).))) | 47.1 °C | -12.9 kcal/mol
GAAAGGGGAAACTCTTTC (((((.(....).))))) | 36.3 °C | -25 kcal/mol
GAAATACGAAAGTAGTTC (((.(((....))).))) | 42.1 °C | -26.7 kcal/mol
GAAATCCGAAAGGAGTTC (((.(((....))).))) | 49.4 °C | -31.9 kcal/mol
GAAATGCGAAAGCAGTTC (((.(((....))).))) | 52.4 °C | -33.5 kcal/mol
GAAATGGAAACATTTC ((((((....)))))) | 46.7 °C | -30.2 kcal/mol
GAAATGGGAAACCGTTTC ((((.((....)).)))) | 43.6 °C | -33.4 kcal/mol
GAAATTGCGAAAGCATTC (((..(((....)))))) | 23.4 °C | -6.33 kcal/mol
GAAATTGGAAACAGTTTC ((((.((....)).)))) | 34.2 °C | -26.4 kcal/mol
GAACACCGAAAGGTCTTC (((.(((....))).))) | 35.2 °C | -15.2 kcal/mol
GAACACCGAAAGGTTTC (((.(((....)))))) | 37.4 °C | -20.5 kcal/mol
GAACACCGAAAGGTTTTC (((.(((....))).))) | 38 °C | -25.1 kcal/mol
GAACACGAAAGTGCTTC ((((((....))).))) | 41.9 °C | -20.2 kcal/mol
GAACAGAAATGTTC (((((....))))) | 41.4 °C | -18.1 kcal/mol
GAACAGACGAAAGTCTTC (((..(((....)))))) | 25.6 °C | -9.42 kcal/mol
GAACAGCGAAAGCTCTTC (((.(((....))).))) | 34.3 °C | -14.5 kcal/mol
GAACAGCGAAAGCTTTC (((.(((....)))))) | 33.6 °C | -12.4 kcal/mol
GAACAGCGAAAGCTTTTC (((.(((....))).))) | 37.8 °C | -19.9 kcal/mol

Sequence | Tm [1] | folding enthalpy [2]
GAACATGCGAAAGCATTC (((..(((....)))))) | 26.6 °C | -11 kcal/mol
GAACATGGAAACATGCTC ((.((((....)))).)) | 35.3 °C | -26.5 kcal/mol
GAACCACGAAAGTGTTC (((.(((....)))))) | 43.9 °C | -13.8 kcal/mol
GAACCAGGAAACCGGTTC (((((.(....).))))) | 45.1 °C | -36.3 kcal/mol
GAACCCCGAAAGGGTTC (((.(((....)))))) | 58.9 °C | -30.9 kcal/mol
GAACCCGAAAGGGGCTTC ((((((....)))..))) | 51 °C | -20 kcal/mol
GAACCCGAAAGGGTGTTC ((((((....)))..))) | 47.8 °C | -11.6 kcal/mol
GAACCGAAAGGTTC (((((....))))) | 67.7 °C | -25.6 kcal/mol
GAACCGCGAAAGCGTTTC (((.(((....))).))) | 42.3 °C | -20.5 kcal/mol
GAACCGGGAAACCAGTTC ((((.((....)).)))) | 36.5 °C | -26.2 kcal/mol
GAACCTGAAAAGGTTC ((((((....)))))) | 60.6 °C | -31.8 kcal/mol
GAACCTGGAAACAGATTC (((.(((....))).))) | 31.9 °C | -17.9 kcal/mol
GAACGACGAAAGTCTTTC (((.(((....))).))) | 39.3 °C | -24.4 kcal/mol
GAACGCCGAAAGGCCTTC (((.(((....))).))) | 34.5 °C | -13.1 kcal/mol
GAACGCGAAAGCGACTTC ((((((....)))..))) | 46.1 °C | -13.8 kcal/mol
GAACGCGAAAGCGCATTC ((((((....)))..))) | 25.9 °C | -7.58 kcal/mol
GAACGCGAAAGCGCCTTC ((((((....)))..))) | 35.8 °C | -11.1 kcal/mol
GAACGCGAAAGCGCTTC ((((((....))).))) | 48.6 °C | -14.3 kcal/mol
GAACGCGAAAGCGGTTTC ((((((....)))..))) | 41.9 °C | -10.8 kcal/mol
GAACGGCGAAAGCCCTTC (((.(((....))).))) | 32.8 °C | -12.4 kcal/mol
GAACGGCGAAAGCCTTC (((.(((....)))))) | 39.3 °C | -12.4 kcal/mol
GAACGGGAAACCGTTC ((((((....)))))) | 62.8 °C | -37.1 kcal/mol
GAACGGGGAAACCCGTCC (.(((((....))))).) | 42.5 °C | -11.7 kcal/mol

Sequence | Tm [1] | folding enthalpy [2]
GAACGGGGAAACTCGTTC (((((.(....).))))) | 50.8 °C | -48.7 kcal/mol
GAACGTGGAAACACATTC (((.(((....))).))) | 32.9 °C | -17.1 kcal/mol
GAACGTGGAAACACGTCC (.(((((....))))).) | 41.3 °C | -13.6 kcal/mol
GAACGTGGAAACGTGTTC ((((..(....)..)))) | 37.5 °C | -14.9 kcal/mol
GAACTACGAAAGTATTTC (((.(((....))).))) | 32.7 °C | -13.6 kcal/mol
GAACTCACGAAAGTGTTC (((..(((....)))))) | 29.2 °C | -14.3 kcal/mol
GAACTCCGAAAGGACTTC (((.(((....))).))) | 29.7 °C | -19.5 kcal/mol
GAACTCGCGAAAGCGTTC (((..(((....)))))) | 27.4 °C | -12.5 kcal/mol
GAACTGCGAAAGCATTC (((.(((....)))))) | 30.9 °C | -11.7 kcal/mol
GAACTGCGAAAGCATTTC (((.(((....))).))) | 38.7 °C | -20.1 kcal/mol
GAACTGGGAAACCAATTC (((.(((....))).))) | 29.2 °C | -12.7 kcal/mol
GAACTGGGAAACCAGCTC ((.((((....)))).)) | 38.5 °C | -19.4 kcal/mol
GAACTTGGAAACGAGTTC (((((.(....).))))) | 44.2 °C | -38 kcal/mol
GAAGAACGAAAGTTATTC (((.(((....))).))) | 42.5 °C | -31.6 kcal/mol
GAAGAACGAAAGTTTTC (((.(((....)))))) | 24.9 °C | -12.6 kcal/mol
GAAGAAGGAAACTTCTTC (((((((....))))))) | 50.6 °C | -48.8 kcal/mol
GAAGACGAAAGTCACTTC ((((((....)))..))) | 35 °C | -17.5 kcal/mol
GAAGACGAAAGTCATTC ((((((....))).))) | 31.4 °C | -14.1 kcal/mol
GAAGACGAAAGTCCCTTC ((((((....)))..))) | 30.8 °C | -13.8 kcal/mol
GAAGACGAAAGTCCTTC ((((((....))).))) | 39.2 °C | -20.8 kcal/mol
GAAGACGAAAGTCGTTC ((((((....))).))) | 37.9 °C | -12.3 kcal/mol
GAAGACGAAAGTCTATTC ((((((....)))..))) | 30.5 °C | -11.4 kcal/mol
GAAGACGAAAGTCTGTTC ((((((....)))..))) | 40 °C | -13.7 kcal/mol
